Common to all, as to assay type: cell-based
The target in one assay is Histamine H3 receptor (Homo sapiens, UniProt Q9Y5N1). The assay is described as follows: Displacement of [3H]histamine from human H3 receptor expressed in HEK293 cells after 1 to 1.5 hrs by scintillation counting. (Displacement assays read how much labelled ligand stays bound in the presence of the test substance.)
Assay [1] concerns the target Histamine H4 receptor (Homo sapiens, UniProt Q9H3N8, V102A). The assay can be described thus: Displacement of [3H]histamine from human H4 receptor V3.40A mutant expressed in HEK293 cells after 1 to 1.5 hrs by scintillation counting.
Assay [2] deals with Histamine H4 receptor (Homo sapiens, UniProt Q9H3N8, Q347L). The assay can be described thus: Displacement of [3H]histamine from human H4 receptor Q7.42L mutant expressed in HEK293 cells after 1 to 1.5 hrs by scintillation counting.
Histamine H4 receptor (Homo sapiens, UniProt Q9H3N8, Q347L), sequence (Q9H3N8 whole entry Q347L): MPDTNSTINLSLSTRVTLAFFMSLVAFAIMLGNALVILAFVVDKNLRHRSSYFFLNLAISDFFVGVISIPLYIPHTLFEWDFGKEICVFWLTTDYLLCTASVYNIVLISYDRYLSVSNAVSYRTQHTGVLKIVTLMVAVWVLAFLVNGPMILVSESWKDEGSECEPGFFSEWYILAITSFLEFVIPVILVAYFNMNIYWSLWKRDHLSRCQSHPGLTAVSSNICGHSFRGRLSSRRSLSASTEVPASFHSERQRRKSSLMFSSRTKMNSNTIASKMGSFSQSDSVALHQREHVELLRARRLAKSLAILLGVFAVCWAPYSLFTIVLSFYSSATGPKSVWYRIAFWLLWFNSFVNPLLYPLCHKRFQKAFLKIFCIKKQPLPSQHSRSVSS
The target in assay [3] is Histamine H4 receptor (Homo sapiens, UniProt Q9H3N8, N147Y). The assay is described as follows: Displacement of [3H]histamine from human H4 receptor N4.57Y mutant expressed in HEK293 cells after 1 to 1.5 hrs by scintillation counting.
Histamine H4 receptor (Homo sapiens, UniProt Q9H3N8, N147Y), sequence (Q9H3N8 whole entry N147Y): as the sequence (Q9H3N8 whole entry Q347L) above, with N147Y, L347Q counted along it
For assay [4], the target named is Histamine H4 receptor (Homo sapiens, UniProt Q9H3N8). The assay is described as follows: Displacement of [3H]histamine from human H4 receptor expressed in HEK293 cells after 1 to 1.5 hrs by scintillation counting.
Histamine H4 receptor (Homo sapiens, UniProt Q9H3N8), sequence (Q9H3N8 whole entry): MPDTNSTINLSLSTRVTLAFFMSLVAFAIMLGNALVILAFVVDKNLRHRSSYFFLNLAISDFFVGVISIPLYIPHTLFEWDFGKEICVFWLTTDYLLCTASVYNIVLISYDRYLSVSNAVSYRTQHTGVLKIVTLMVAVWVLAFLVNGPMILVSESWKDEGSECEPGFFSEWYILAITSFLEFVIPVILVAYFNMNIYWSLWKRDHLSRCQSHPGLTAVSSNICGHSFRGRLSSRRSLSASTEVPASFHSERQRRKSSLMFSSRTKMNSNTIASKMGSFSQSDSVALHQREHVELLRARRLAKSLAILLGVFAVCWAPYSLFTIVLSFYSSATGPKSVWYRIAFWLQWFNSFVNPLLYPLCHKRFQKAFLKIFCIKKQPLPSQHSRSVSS
Assay [5] concerns the target Histamine H4 receptor (Homo sapiens, UniProt Q9H3N8, T178A). The assay can be described thus: Displacement of [3H]histamine from human H4 receptor T5.42A mutant expressed in HEK293 cells after 1 to 1.5 hrs by scintillation counting.
Assay [6] addresses Histamine H4 receptor (Homo sapiens, UniProt Q9H3N8, T323M). The assay is described as follows: Displacement of [3H]histamine from human H4 receptor T6.55M mutant expressed in HEK293 cells after 1 to 1.5 hrs by scintillation counting.
Assay [7] has as its target Histamine H4 receptor (Homo sapiens, UniProt Q9H3N8, E182Q). The assay is described as follows: Displacement of [3H]JNJ7777120 from human H4 receptor E5.46Q mutant expressed in HEK293 cells after 1 to 1.5 hrs by scintillation counting. The procedure, abridged: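 HEK293T cells transiently transfected (PEI method) with human H4R E5.46Q cDNA, membranes harvested 2 days later. Crude membranes in 50 mM Tris-HCl pH 7.4 with ~10 nM [3H]JNJ-7777120 and compound at 1 pM to 0.1 mM, room temperature, shaking. Separation by filtration on PEI-presoaked GF/C, ice-cold Tris washes. pKi as mean ± SEM of at least three experiments run in triplicate.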

Each structure is given as a SMILES string.

Histamine H3 receptor, sequence (Q9Y5N1 whole entry): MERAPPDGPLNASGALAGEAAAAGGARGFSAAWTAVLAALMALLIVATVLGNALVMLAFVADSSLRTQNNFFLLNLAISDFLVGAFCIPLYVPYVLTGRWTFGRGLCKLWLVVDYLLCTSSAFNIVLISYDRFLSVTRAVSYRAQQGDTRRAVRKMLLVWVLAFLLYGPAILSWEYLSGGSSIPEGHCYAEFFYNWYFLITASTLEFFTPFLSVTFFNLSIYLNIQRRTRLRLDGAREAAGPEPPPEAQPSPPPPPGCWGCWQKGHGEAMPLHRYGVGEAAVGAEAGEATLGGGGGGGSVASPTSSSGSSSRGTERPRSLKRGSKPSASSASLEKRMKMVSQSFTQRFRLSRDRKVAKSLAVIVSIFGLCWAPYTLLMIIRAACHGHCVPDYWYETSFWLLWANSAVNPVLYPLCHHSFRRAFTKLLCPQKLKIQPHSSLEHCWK
Histamine H4 receptor (Homo sapiens, UniProt Q9H3N8, T323M), sequence (Q9H3N8 whole entry T323M): as the sequence (Q9H3N8 whole entry Q347L) above, with T323M, L347Q counted along it
Histamine H4 receptor (Homo sapiens, UniProt Q9H3N8, T178A), sequence (Q9H3N8 whole entry T178A): as the sequence (Q9H3N8 whole entry Q347L) above, with T178A, L347Q counted along it
Histamine H4 receptor (Homo sapiens, UniProt Q9H3N8, V102A), sequence (Q9H3N8 whole entry V102A): as the sequence (Q9H3N8 whole entry Q347L) above, with V102A, L347Q counted along it
Histamine H4 receptor (Homo sapiens, UniProt Q9H3N8, E182Q), sequence (Q9H3N8 whole entry E182Q): as the sequence (Q9H3N8 whole entry Q347L) above, with E182Q, L347Q counted along it

With `Clc1ccc(CN=C(NC2CCCCC2)SCCCc2cnc[nH]2)cc1`, the Ki (commonly a measure of affinity in units of concentration, obtained from inhibition or displacement) at Histamine H3 receptor was 1.05 nM; on Histamine H4 receptor [1], 63.1 nM; on Histamine H4 receptor [2] it was 12.6 nM; at Histamine H4 receptor [3], 316 nM; on Histamine H4 receptor [4], 47.9 nM; on Histamine H4 receptor [5], 12.6 nM. Moreover, the Ki was 12.6 nM at Histamine H4 receptor [6] and 158 nM at Histamine H4 receptor [7].

As to `O=[N+]([O-])c1ccc(C/N=C(/NC2CCCCC2)SCCCc2c[nH]cn2)cc1`, the values for the Ki on Histamine H3 receptor and at Histamine H4 receptor [4] were 1.15 nM and 135 nM, respectively.

For `c1ccc(CN/C(=N/C2CCCC2)SCCCc2c[nH]cn2)cc1`, the Ki on Histamine H3 receptor and on Histamine H4 receptor [4] was 42.7 nM each time.

Regarding `Clc1ccc(C/N=C(/NCc2ccccc2)SCCCc2c[nH]cn2)cc1Cl`, the Ki at Histamine H3 receptor is 32.4 nM; at Histamine H4 receptor [4] it was 380 nM.

On to `c1nc(CCCS/C(=N\C2CCCC2)NC2CCCCC2)c[nH]1`, for which the Ki at Histamine H3 receptor was 18.6 nM; at Histamine H4 receptor [4], 31.6 nM.

Regarding `Clc1ccc(C/N=C(/NCc2ccccc2)SCCCc2c[nH]cn2)cc1`, the Ki on Histamine H3 receptor was 17 nM; at Histamine H4 receptor [4], 229 nM.

Take `N#Cc1ccc(C/N=C(/NC2CCCCC2)SCCCc2c[nH]cn2)cc1`: the figures for the Ki on Histamine H3 receptor and at Histamine H4 receptor [4] were 1.62 nM and 126 nM, respectively.

With `CCCCN/C(=N/Cc1ccc(Cl)cc1)SCCCc1c[nH]cn1`, the figures for the Ki on Histamine H3 receptor and at Histamine H4 receptor [4] were 4.9 nM and 89.1 nM, respectively.

Consider `c1ccc(CN/C(=N/C2CCCCC2)SCCCc2c[nH]cn2)cc1`, for which the Ki on Histamine H3 receptor was 9.77 nM; at Histamine H4 receptor [4] it was 75.9 nM.

Take `CC(C)(C)N/C(=N/C1CCCC1)SCCCc1c[nH]cn1`: the Ki on Histamine H3 receptor was 67.6 nM; at Histamine H4 receptor [4], 29.5 nM.

As to `NC(=NCc1ccc(Cl)cc1)SCCCc1cnc[nH]1` [CLOBENPROPIT], the Ki is 10 nM on Histamine H4 receptor [1]; 1 nM at Histamine H4 receptor [2]; 15.8 nM at Histamine H4 receptor [3]; 2.51 nM on Histamine H4 receptor [5]; 1.58 nM at Histamine H4 receptor [6]; 50.1 nM at Histamine H4 receptor [7].

As to `CCCCN/C(=N/C1CCCC1)SCCCc1c[nH]cn1`, the Ki on Histamine H3 receptor is 46.8 nM; on Histamine H4 receptor [4], 16.2 nM.

Take `Clc1ccc(C/N=C(/NC2CCCCC2)SCCCc2c[nH]cn2)cc1Cl`: the inhibitory constant (Ki) on Histamine H3 receptor was 1.02 nM; on Histamine H4 receptor [4], 148 nM.

For `CCCCN/C(=N/Cc1ccc(Cl)c(Cl)c1)SCCCc1c[nH]cn1`, the Ki is 4.68 nM on Histamine H3 receptor and 89.1 nM on Histamine H4 receptor [4].

These data come from ChEMBL document CHEMBL1921707 (J Med Chem, 2011).
